# Thrombin inh = inhibitors of human thrombin | P00734 | alpha-thrombin, Boc-VPR-AMC fluorogenic substrate cleavage | inhibition, % at 5 µM | 0.26% of 220,000 active;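 active = inhibition at or above 40%; inactive = inhibition below 40%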
#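 Test system: human alpha-thrombin; medium: pH 7.5 Tris-saline with Tween 20; times: reaction at room temperature; signal: AMC fluorescence at 355 nm excitation and 460 nm emission; also added: Boc-VPR-AMC substrate, 15 µM final; dosing: one concentration per compound, 5 µM, with 0.2% DMSO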
# AHR act = activators of human aryl hydrocarbon receptor | P35869 | AHR-responsive luciferase reporter cells, luminescence | activation, % at 5 µM | 2.5% of 320,000 active; in the data active = activation above about 47%
# STAT3 act = activators of IL-6 induced STAT3 signaling; U3A cells, IL-6 STAT3-luciferase reporter, luminescence; 100% = signal with IL-6 EC80 alone; activation (% of control), % at 5.6 µM; 0.91% of 190,000 active; AID 871;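 active = activation above the screen-wide mean of compound activation plus 3 SD, cut at about 130% in these data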
#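 Material: STAT3-luciferase reporter U3A cells. Controls: IL-6-treated wells, 100% activation. Read-out: % activation versus median of IL-6-stimulated wells. Probe or stimulus: IL-6 stimulus at 33 ng/mL final. Timing: compound 1 h, then IL-6 6 h at 37 °C. Signal: reporter luminescence signal.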
# FXIa inh 1536 = factor XIa (human) inhibition | P03951 | purified FXIa, Boc-Glu-Ala-Arg-AMC fluorogenic substrate | inhibition, % at 5 µM | 0.14% of 220,000 active;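 active = inhibition of at least 40%; inactive = inhibition below 40%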;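 note: fluorescence of freed AMC excited at 355 nm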
# hK5 inh = inhibitors of human kallikrein 5 | Q9Y337 | recombinant hK5, fluorogenic AMC substrate cleavage | inhibition, % at 5 µM | 0.59% of 210,000 active;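 active = inhibition of 40% or more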
# Target sequence (Q9Y337 67-293 limits assumed): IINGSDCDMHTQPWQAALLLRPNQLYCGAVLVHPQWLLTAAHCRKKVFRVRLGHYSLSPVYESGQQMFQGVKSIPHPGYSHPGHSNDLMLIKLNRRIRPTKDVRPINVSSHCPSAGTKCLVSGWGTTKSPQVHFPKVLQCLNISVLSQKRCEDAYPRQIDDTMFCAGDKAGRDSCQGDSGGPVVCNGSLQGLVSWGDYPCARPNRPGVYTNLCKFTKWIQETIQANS
# FXIIa inh = factor XIIa (human) inhibition. P00748. purified FXIIa, Boc-QGR-AMC fluorogenic substrate, 2 h. inhibition, % at 5 µM. 0.3% of 220,000 active. AID 800; in the data active = inhibition above about 40%
# A number is an active result; - = inactive; . = no result shown. Most compounds without a hit are left out; they make up all but 3.5% or so of the library.
SMILES,Thrombin inh,AHR act,STAT3 act,FXIa inh 1536,hK5 inh,FXIIa inh
O=S(NC1CCCCC1)C12CC3CC(CC(C3)C1)C2 (stereo unspecified),-,-,-,42.3,-,62.4
COc1ccc(Cc2nc(-c3ccc(Br)o3)no2)cc1OC,-,47,-,-,-,-
COc1ccccc1NC(=O)Nc1nnc(C(C)C)s1,-,60,-,-,-,-
CCSc1ncc(/C=N/Nc2ccc(Cl)cc2)n1C,-,103,150,-,-,-
COc1ccc(-c2sc3ccc(OC)cc3c2C#Cc2cncn2C)cc1,.,75,.,.,.,.
CCOc1ccc(N(CC(=O)Nc2ccc3c(c2)OCCO3)S(=O)(=O)c2c(C)noc2C)cc1,-,-,-,-,-,41
CC(NC(=O)Nc1nnc(C(F)(F)F)s1)(C(F)(F)F)C(F)(F)F,-,-,-,-,-,40.1
c1ccc(C2Oc3ccccc3C3CC(c4cccs4)=NN32)cc1 (stereo unspecified),-,47.7,-,-,-,-
CC(C)Cc1cc(C(=O)NCc2cccs2)no1,-,-,-,-,54.7,-
O=C(CSc1nc2ccccc2o1)N1N=C(c2cccs2)CC1c1ccc(F)cc1 (stereo unspecified),-,-,-,-,-,-
O=C(CSc1nncn1-c1ccccc1)c1c[nH]c2ccccc12,-,-,-,-,-,-
COc1ccccc1C(=O)NCc1ccncc1,-,-,-,-,-,-
Cc1ccc(C)c(/C=N/n2cc(-c3ccccc3)[nH]c2=S)c1,-,61.7,-,-,-,-
CCC1(CC)C(=O)N(C)C(=O)NC1=NCc1ccccc1,-,-,-,-,-,-
COc1ccc(CC(=O)N2CCC(Nc3nc4ccccc4n3Cc3ccc(F)cc3)CC2)cc1,-,-,-,-,60,-
O=C(Cn1c(-c2cscn2)nc2ccccc21)Nc1ccccc1F,-,-,-,-,42,-
Cc1ccccc1C(=O)NC1CC(C)(C)NC(C)(C)C1,-,-,-,-,58,-
CC(=O)O[C@]1(C(C)=O)CC[C@H]2[C@@H]3C=CC4=CC(=O)C=C[C@]4(C)[C@H]3CC[C@@]21C,.,-,.,.,.,.
CCOc1ccc(-c2nc(-c3ccc(OC)c(OC)c3)no2)cc1OCC,-,.,-,-,-,-
c1cncc(-c2nc3ccccc3o2)c1,-,-,-,-,-,-
Cc1nc(COC(=O)c2ccc(CO)cc2)cs1,-,-,-,-,-,-
O=C(O)/C=C\C(=O)Nc1ccccc1C#Cc1ccccc1,-,-,-,-,-,-
COc1cc2ccccc2cc1C(=O)Nc1cccnc1,-,77,-,-,-,-
CC(C)C(=O)COc1c2occc2cc2ccc(=O)oc12,.,-,.,.,.,.
Cc1ccc(CSc2ncnc3c2cnn3-c2ccc(C)cc2)cc1,-,-,-,-,45,41
SMILES,Thrombin inh,AHR act,STAT3 act,FXIa inh 1536,hK5 inh,FXIIa inh
CN(CCN(C)C(=O)c1[nH]cnc1C(=O)Nc1ccccc1)C(=O)c1[nH]cnc1C(=O)Nc1ccccc1,.,47.4,.,.,.,.
Cc1ccc2c(c1)CCCN2CC(=O)N(C)c1c(N)n(Cc2ccccc2)c(=O)[nH]c1=O,.,-,.,.,.,.
Cc1sc2ncnc(OCC(=O)NC(C)C)c2c1C,-,-,-,-,-,-
CCOc1ccc(OCC)c(NC(=O)CN(c2ccc(OC)cc2)S(=O)(=O)c2c(C)noc2C)c1,.,58,.,.,.,.
O=C1N=C(N2CCCCC2)S/C1=C\c1ccncc1,-,-,.,-,-,-
Cc1cc(NC(=O)CSc2nnc(C3CC3)n2-c2ccccc2)no1,-,48.1,-,-,-,-
CCOc1ncccc1C(=O)Nc1cccc(-c2nnc3n2CCCCC3)c1,-,47,-,-,-,.
C=C(C)c1cccc(C(C)(C)NC(=O)N2CCN(CC(N)=O)CC2)c1,-,-,-,-,-,-
O=S(=O)(c1ccc(NC(=S)Nc2ccc3c(c2)OCO3)cc1)N1CCOCC1,-,74,-,-,-,-
O=C(CN1C(=O)COc2ccc(S(=O)(=O)N3CCCC3)cc21)NCc1ccccn1,-,-,.,-,-,-
O=C1CN(c2nc(-c3cccnc3)nc3sc4c(c23)CCCC4)CCN1,-,-,-,-,-,-
Oc1cccc2ccc(/C=C/c3ccccc3Br)nc12,.,-,.,.,.,.
CN(C)c1nc(-c2ccccn2)nnc1-c1ccccc1,-,84.8,-,-,-,-
